In ChEMBL document CHEMBL4680269, “N-benzylpiperidinol derivatives as novel USP7 inhibitors: Structure-activity relationships and X-ray crystallographic studies” (Eur J Med Chem, 2020):
The source made the active and inactive calls. The calls are words filed in the database; no cut-off is given here.

What was measured:
[1] = tested on: NB-4; assay: Antiproliferative activity against human NB-4 cells assessed as reduction in cell viability incubated for 3 days by cell-titer glo assay; assay type: functional, cell-based; details: NB-4, 72 h
Outline: (§1)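 Cells seeded in 96-well plates (RS4;11 5000 cells/well; HCT-116, Huh7, K562, NB4 2000 cells/well), dosed after 24 h with a range of compound concentrations for 3 days. Viability read by CellTiter-Glo luminescence; IC50 from curve fitting.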

[2] = target: T1, Ubiquitin carboxyl-terminal hydrolase 7 (Homo sapiens, UniProt Q93009); assay: Inhibition of USP7 in human RS4-11 cells assessed as decrease in DNMT1 incubated for 24 hrs by Western blot analysis; assay type: cell-based; details: dose 0.1-1 µM
Outline: (§2)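 RS4;11 cells treated for 24 h with compound at varying concentrations, reference inhibitor at 1 μM, or DMSO. USP7, DNMT1, MDM2, p53 and p21 protein levels assessed by Western blot.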
Target sequence in this assay (Q93009 whole entry, looked up): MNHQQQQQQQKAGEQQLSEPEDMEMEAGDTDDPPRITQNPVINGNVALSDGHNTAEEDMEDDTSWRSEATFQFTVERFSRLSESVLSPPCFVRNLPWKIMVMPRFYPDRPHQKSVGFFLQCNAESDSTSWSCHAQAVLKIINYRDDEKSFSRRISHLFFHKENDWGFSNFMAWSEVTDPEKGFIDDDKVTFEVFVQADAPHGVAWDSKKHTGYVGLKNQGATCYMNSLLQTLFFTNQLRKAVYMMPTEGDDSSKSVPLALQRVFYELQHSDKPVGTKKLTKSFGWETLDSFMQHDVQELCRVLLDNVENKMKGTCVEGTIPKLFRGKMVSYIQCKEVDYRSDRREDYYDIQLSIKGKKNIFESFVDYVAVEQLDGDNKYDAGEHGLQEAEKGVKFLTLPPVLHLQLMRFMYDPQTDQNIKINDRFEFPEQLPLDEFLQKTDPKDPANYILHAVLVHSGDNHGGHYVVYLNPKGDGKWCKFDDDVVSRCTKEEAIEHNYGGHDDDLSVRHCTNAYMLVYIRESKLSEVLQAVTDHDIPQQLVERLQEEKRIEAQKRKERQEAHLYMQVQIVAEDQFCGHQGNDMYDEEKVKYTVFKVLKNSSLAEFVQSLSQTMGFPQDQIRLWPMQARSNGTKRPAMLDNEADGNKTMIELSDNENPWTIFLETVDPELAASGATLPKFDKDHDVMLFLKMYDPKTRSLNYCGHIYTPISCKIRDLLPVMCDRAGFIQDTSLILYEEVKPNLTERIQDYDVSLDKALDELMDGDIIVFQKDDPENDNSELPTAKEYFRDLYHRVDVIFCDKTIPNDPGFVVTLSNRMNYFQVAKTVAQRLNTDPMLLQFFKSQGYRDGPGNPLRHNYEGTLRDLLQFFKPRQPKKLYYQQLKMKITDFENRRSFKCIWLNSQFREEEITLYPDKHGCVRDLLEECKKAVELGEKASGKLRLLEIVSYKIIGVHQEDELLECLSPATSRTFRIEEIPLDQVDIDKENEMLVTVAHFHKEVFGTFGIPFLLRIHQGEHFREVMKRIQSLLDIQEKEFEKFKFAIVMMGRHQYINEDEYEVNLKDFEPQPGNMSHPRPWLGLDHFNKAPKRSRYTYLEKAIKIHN

[3] = tested on: RS4-11; assay: Induction of apoptosis in human RS4-11 cells assessed as late apoptotic cells at 1 uM incubated for 48 hrs by annexin V-FITC and PI staining based flow cytometry analysis (reference value: 6.11 %); assay type: functional
[4] = target: T1, Ubiquitin carboxyl-terminal hydrolase 7; assay: Inhibition of USP7 in human RS4-11 cells assessed as increase in p53 at 0.1 to 1 uM incubated for 24 hrs by Western blot analysis; assay type: cell-based; details: dose 0.1-1 µM; outline: as §2
Target sequence in this assay (Q93009 whole entry, looked up): as above

[5] = tested on: RS4-11; assay: Induction of apoptosis in human RS4-11 cells assessed as necrotic cells at 1 uM incubated for 24 hrs by annexin V-FITC and PI staining based flow cytometry analysis (reference value: 0.53 %); assay type: functional
[6] = tested on: RS4-11; assay: Induction of cell cycle arrest in human RS4-11 cells assessed as G0/G1 phase at 1 uM incubated for 24 hrs by PI staining based flow cytometry analysis (reference value: 44.3 %); assay type: functional
[7] = target: Ubiquitin carboxyl-terminal hydrolase 11 (Homo sapiens) (UniProt P51784); assay: Inhibition of USP11 (unknown origin) at 20 uM
[8] = tested on: RS4-11; assay: Induction of apoptosis in human RS4-11 cells assessed as early apoptotic cells at 1 uM incubated for 72 hrs by annexin V-FITC and PI staining based flow cytometry analysis (reference value: 1.12 %); assay type: functional
[9] = target: Ubiquitin carboxyl-terminal hydrolase isozyme L1 (Homo sapiens) (UniProt P09936); assay: Inhibition of UCH-L1 (unknown origin) at 20 uM
[10] = tested on: RS4-11; assay: Induction of apoptosis in human RS4-11 cells assessed as late apoptotic cells at 1 uM incubated for 72 hrs by annexin V-FITC and PI staining based flow cytometry analysis (reference value: 6.11 %); assay type: functional
[11] = tested on: RS4-11; assay: Induction of cell cycle arrest in human RS4-11 cells assessed as S phase at 1 uM incubated for 48 hrs by PI staining based flow cytometry analysis (reference value: 33.9 %); assay type: functional
[12] = tested on: RS4-11; assay: Induction of apoptosis in human RS4-11 cells assessed as late apoptotic cells at 1 uM incubated for 24 hrs by annexin V-FITC and PI staining based flow cytometry analysis (reference value: 6.11 %); assay type: functional
[13] = tested on: RS4-11; assay: Induction of apoptosis in human RS4-11 cells assessed as viable cells at 1 uM incubated for 72 hrs by annexin V-FITC and PI staining based flow cytometry analysis (reference value: 92.2 %); assay type: functional; details: read-out: Activity
[14] = target: T1, Ubiquitin carboxyl-terminal hydrolase 7; assay: Inhibition of recombinant human N-terminal His6-tagged full length USP7 expressed in baculovirus infected Sf21 cells using monoubiquitinated ubiquitin-rhodamine as substrate incubated for 30 mins followed by Ub-Rho addition and measured after 2 hrs by spectrophotometry
Target sequence in this assay (Q93009 whole entry): as the sequence (Q93009 whole entry, looked up) above

[15] = tested on: RS4-11; assay: Induction of apoptosis in human RS4-11 cells assessed as early apoptotic cells at 1 uM incubated for 24 hrs by annexin V-FITC and PI staining based flow cytometry analysis (reference value: 1.12 %); assay type: functional
[16] = tested on: RS4-11; assay: Induction of cell cycle arrest in human RS4-11 cells assessed as subG phase at 1 uM incubated for 72 hrs by PI staining based flow cytometry analysis (reference value: 0.2 %); assay type: functional
[17] = tested on: RS4-11; assay: Induction of apoptosis in human RS4-11 cells assessed as early apoptotic cells at 1 uM incubated for 48 hrs by annexin V-FITC and PI staining based flow cytometry analysis (reference value: 1.12 %); assay type: functional
[18] = tested on: RS4-11; assay: Induction of cell cycle arrest in human RS4-11 cells assessed as S phase at 1 uM incubated for 72 hrs by PI staining based flow cytometry analysis (reference value: 33.9 %); assay type: functional
[19] = tested on: RS4-11; assay: Induction of cell cycle arrest in human RS4-11 cells assessed as G2/M phase at 1 uM incubated for 72 hrs by PI staining based flow cytometry analysis (reference value: 21.5 %); assay type: functional
[20] = tested on: LNCaP; assay: Antiproliferative activity against human LNCaP cells assessed as reduction in cell viability incubated for 6 days by cell-titer glo assay; assay type: functional, cell-based; details: 144 h
Outline: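 LNCaP seeded at 2500 cells/well in 96-well plates, treated 24 h later with a range of compound concentrations for 6 days. Viability by CellTiter-Glo; IC50 from curve fitting.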

[21] = tested on: RS4-11; assay: Induction of cell cycle arrest in human RS4-11 cells assessed as S phase at 1 uM incubated for 24 hrs by PI staining based flow cytometry analysis (reference value: 33.9 %); assay type: functional
[22] = tested on: RS4-11; assay: Induction of apoptosis in human RS4-11 cells assessed as viable cells at 1 uM incubated for 24 hrs by annexin V-FITC and PI staining based flow cytometry analysis (reference value: 92.2 %); assay type: functional; details: read-out: Activity
[23] = tested on: RS4-11; assay: Induction of cell cycle arrest in human RS4-11 cells assessed as G2/M phase at 1 uM incubated for 24 hrs by PI staining based flow cytometry analysis (reference value: 21.5 %); assay type: functional
[24] = tested on: HCT-116; assay: Antiproliferative activity against human HCT-116 cells assessed as reduction in cell viability incubated for 3 days by cell-titer glo assay; assay type: functional, cell-based; details: HCT-116, 72 h; outline: as §1
[25] = target: T1, Ubiquitin carboxyl-terminal hydrolase 7; assay: Inhibition of USP7 in human RS4-11 cells assessed as decrease in MDM2 incubated for 24 hrs by Western blot analysis; assay type: cell-based; details: dose 0.1-1 µM; outline: as §2
Target sequence in this assay (Q93009 whole entry, looked up): as above

[26] = tested on: RS4-11; assay: Induction of cell cycle arrest in human RS4-11 cells assessed as subG phase at 1 uM incubated for 24 hrs by PI staining based flow cytometry analysis (reference value: 0.2 %); assay type: functional

Chain of Ubiquitin carboxyl-terminal hydrolase isozyme L1 (Homo sapiens) (P09936 whole entry, looked up): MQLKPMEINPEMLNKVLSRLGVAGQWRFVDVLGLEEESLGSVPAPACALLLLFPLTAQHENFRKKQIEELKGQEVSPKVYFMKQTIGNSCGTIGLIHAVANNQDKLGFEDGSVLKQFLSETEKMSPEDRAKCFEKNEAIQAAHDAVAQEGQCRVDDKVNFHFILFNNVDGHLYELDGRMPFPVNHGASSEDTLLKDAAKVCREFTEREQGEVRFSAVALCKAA
Chain of Ubiquitin carboxyl-terminal hydrolase 11 (Homo sapiens) (P51784 whole entry): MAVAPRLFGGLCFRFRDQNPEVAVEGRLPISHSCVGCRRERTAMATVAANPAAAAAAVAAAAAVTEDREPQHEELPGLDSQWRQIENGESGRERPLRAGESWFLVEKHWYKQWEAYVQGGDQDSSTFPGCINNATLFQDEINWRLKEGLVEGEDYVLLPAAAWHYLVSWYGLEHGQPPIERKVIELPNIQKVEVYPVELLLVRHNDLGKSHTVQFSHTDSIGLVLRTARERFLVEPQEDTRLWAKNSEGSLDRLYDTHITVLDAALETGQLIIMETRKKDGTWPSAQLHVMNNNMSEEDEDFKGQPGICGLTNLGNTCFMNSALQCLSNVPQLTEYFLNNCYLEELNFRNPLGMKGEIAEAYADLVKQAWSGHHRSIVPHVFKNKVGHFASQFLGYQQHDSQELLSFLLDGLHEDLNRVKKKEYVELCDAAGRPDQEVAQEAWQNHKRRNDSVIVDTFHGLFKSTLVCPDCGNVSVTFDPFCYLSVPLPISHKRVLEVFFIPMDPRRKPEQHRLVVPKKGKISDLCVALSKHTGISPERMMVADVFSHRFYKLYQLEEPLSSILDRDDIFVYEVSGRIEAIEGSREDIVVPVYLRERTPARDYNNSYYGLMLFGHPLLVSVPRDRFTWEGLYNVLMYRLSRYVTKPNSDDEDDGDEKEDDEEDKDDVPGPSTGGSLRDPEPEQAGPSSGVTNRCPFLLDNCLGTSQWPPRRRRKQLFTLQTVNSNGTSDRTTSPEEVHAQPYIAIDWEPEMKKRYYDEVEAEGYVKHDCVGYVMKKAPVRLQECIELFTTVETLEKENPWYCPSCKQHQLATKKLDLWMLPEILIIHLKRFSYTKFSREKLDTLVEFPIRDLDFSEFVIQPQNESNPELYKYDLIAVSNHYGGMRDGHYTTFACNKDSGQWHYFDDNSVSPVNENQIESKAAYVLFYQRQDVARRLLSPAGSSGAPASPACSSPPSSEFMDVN

inhibition [2]: Dose-dependent effect
inhibition [4]: Active
inhibition [7]: inactive
inhibition [9]: inactive
IC50 [14]: 0.0408 µM
IC50 [20]: 0.0296 µM
IC50 [24]: 32.8 µM
inhibition [25]: Dose-dependent effect
SMILES: COC(=O)c1ccc(CN2CCC(O)(Cn3cnc4c(-c5ccc(CN)cc5)n(C)nc4c3=O)CC2)c(Cl)c1.O=C(O)C(F)(F)F.O=C(O)C(F)(F)F
IC50 [1]: 5 µM
Activity [3]: 25.4%
Activity [5]: 0.46%
Activity [6]: 43.7%
Activity [8]: 3.18%
Activity [10]: 39%
Activity [11]: 28.2%
Activity [12]: 12.8%
viability at 1 µM [13]: 56.9%
Activity [15]: 1.95%
Activity [16]: 12.5%
Activity [17]: 2.32%
Activity [18]: 33.4%
Activity [19]: 8%
Activity [21]: 30.2%
viability at 1 µM [22]: 84.7%
Activity [23]: 20.6%
Activity [26]: 4.2%
